Experiment: Toxicity liver stage against HepG2, at 10uM
Assay type: cell-based
Set-up: test concentration 10 uM, cell line HepG2-A16-CD81EGFP
Conditions: human, HepG2-A16-CD81EGFP cells; read-out: INHIBITION
Outline: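 Uninfected HepG2-A16-CD81EGFP cells, 3 × 10^3 per well, 1536-well, plated on prespotted compound at 10 μM final, parasite-free screening media added to match infected plates; puromycin 10 μM positive, DMSO 0.5% negative; run in parallel with 48 h PbLuc assay at 37 °C, 5% CO2; viability by CellTiter-Glo luminescence, normalized to controls.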

Structure (SMILES) | cytotoxicity at 10 µM [%]
CCCn1ncc(C2CC(=O)NCc3nc4cc(C)ccn4c32)c1C (centres undefined) | -3.21
CC(=O)N1CCCN(c2nccc(-c3cn(C)nc3C)n2)CC1 | 22.3
O=C(CCn1ccccc1=O)Nc1ccc(F)c(Cl)c1 | 13.1
COC(=O)Cn1cccc(S(=O)(=O)N2CCC(C)CC2)c1=O | -2.85
O=S(=O)(NCCCn1cncn1)c1ccc2c(c1)OCCO2 | 5.38
Cc1ncc(C(=O)N2CC[C@@]3(O)CCN(C(=O)N(C)C)C[C@H]3C2)cn1 | -46.3
CN(C)C(=O)c1nc(CN2C(=O)OC[C@@H]2c2ccccc2)no1 | -1.95
Cc1ncsc1CN1CCn2c(COc3cccnc3)cnc2C1C (centres undefined) | 9.16
Cc1nn(C)c(N2CCOCC2)c1CNC1CCC(O)CC1 (centres undefined) | -13.2
O=C(c1cnccn1)N1CCN2C[C@H](Oc3cccc(F)c3)C[C@H]2C1 | 11.7
CCOc1cccc(C(=O)N2CCC3(CC2)[C@H](O)C[C@@H]3OC)c1 | 2.01
Cc1nc(C(=O)N(CC2CCCO2)c2ccncc2)cs1 (centres undefined) | -7.3
CC(NC(=O)Cn1cccnc1=O)c1ccc(C(F)(F)F)cc1 (centres undefined) | 8.2
CCc1cc(NC2CCN(S(C)(=O)=O)CC2)n2nc(C)c(C)c2n1 | -12.2
CC(C)Oc1cccc(F)c1C(C(=O)O)N1CCCC1 (centres undefined) | -3.33
O=C(NCC1(Sc2ccccc2)CC1)c1c[nH]nn1 | -17.9
O=C(C1CC=CC1)N1C[C@@H](OCc2cccnc2)[C@H]2OCCC[C@H]21 | 2.74
Cc1sc(CN)nc1-c1ccc(Cl)cc1Cl | -1.14
Cc1cnn(CC(C)NCc2nc(-c3ccoc3)no2)c1 (centres undefined) | 23.3
COc1cc(C(=O)N(Cc2ccco2)C2CC2)cc(OC)c1OC | 4.53
C[S+]([O-])c1nncn1CCCc1ccc(Cl)cc1 (centres undefined) | -8.64
O=C(c1cc2c(s1)CCC2)N1CCCCC1Cn1cccn1 (centres undefined) | -4.86

Structure (SMILES) | cytotoxicity at 10 µM [%]
CCc1ncc(C(=O)N2CCCC(c3nccn3CCOC)C2)cn1 (centres undefined) | -0.262
Cc1[nH]ncc1C(=O)N(CC(C)C)CC(O)c1ccc(F)cc1 (centres undefined) | -1.61
CC(CNC(=O)c1nc(N2CCOCC2)ncc1Cl)c1ccccc1 (centres undefined) | 0.666
O=C(c1ccccc1C(F)(F)F)N1C[C@@H](CN2CCOCC2)[C@@H](CO)C1 | -3.7
COc1ccc(CNCC(C)Oc2ccccn2)cc1 (centres undefined) | -2.7
O=C([C@H]1CCCO1)N1CCC2(CC1)Cc1ccccc1CNC2=O | -101
CCOCC(O)CN1CCN(C(=O)c2ccnc(N(C)C)c2)CC1 (centres undefined) | -3.47
Cc1cccc(-c2noc([C@@H]3C[C@@H](O)CN3C3CCOCC3)n2)c1 | 4.9
Cc1cnc(NCCCN2CCc3ccccc32)nc1 | 2.24
Cn1ncc(N2CCC(CNC3CC(C)(C)CC(C)(C)C3)C2)cc1=O (centres undefined) | -10.4
CCOCCCNC(=O)CCCC(=O)n1nc(C)c2ccccc21 | -1.29
COc1ccc(C(=O)N2CCCC2c2noc(C(C)C)n2)nn1 (centres undefined) | -4.01
Cc1ncsc1C(=O)N1CCC(O)(Cn2c(C)cc3ccncc32)CC1 | 9.59
CS(=O)(=O)N1CCN(CC(O)COc2ccc(F)cc2)CC1 (centres undefined) | 6.11
c1ccc2oc(CCCN3CCCC(Cn4cncn4)C3)nc2c1 (centres undefined) | -27.8
Cc1[nH]c2cc(C3CCN(C(=O)c4ccccn4)CC3)nn2c(=O)c1C | 0.636
C[C@]1(O)CN(CC(=O)N2CCCC2)CC[C@@H]1Oc1cccc(F)c1 | -19.1
CCc1ccc(NC(=O)N2C[C@@H]3C[C@H](C(=O)NC(C)C)[C@H](C2)O3)cc1 | -1.67
O=S(=O)(c1cncc(F)c1)N1CCC2(CCOC2)C1 (centres undefined) | -0.872
CCOCCn1nc(C)cc1C(=O)N1C[C@@H](C)[C@](O)(C2CC2)C1 | -3.9
Cc1ccc(NC(=O)C2CSCN2C(=O)c2cc[nH]n2)c(C)c1 (centres undefined) | -6.1
CCc1nc(CC(=O)NC(C#N)CC(C)C)cs1 (centres undefined) | 9.17

Source: ChEMBL document CHEMBL4513216, “Probing the Open Global Health Chemical Diversity Library for Multistage-Active Starting Points for Next-Generation Antimalarials” (ACS Infect Dis, 2020)
